Measured values published in article PMC3774598 (Biochemistry, 2013).

Experiments:
saFabI [1] = target: T1, saFabI (Staphylococcus aureus, UniProt Q6GI75); assay: Forward progress curve kinetics of saFabI inhibition; type: biochemical; conditions: for slow-binding inhibition of saFabI: curvature of progress curves; for potency estimated from few doses: read-out: Ki; for tR: residence time tR = 1/k-1, k-1 from progress curves (b)
T1 sequence (Q6GI75 1-256): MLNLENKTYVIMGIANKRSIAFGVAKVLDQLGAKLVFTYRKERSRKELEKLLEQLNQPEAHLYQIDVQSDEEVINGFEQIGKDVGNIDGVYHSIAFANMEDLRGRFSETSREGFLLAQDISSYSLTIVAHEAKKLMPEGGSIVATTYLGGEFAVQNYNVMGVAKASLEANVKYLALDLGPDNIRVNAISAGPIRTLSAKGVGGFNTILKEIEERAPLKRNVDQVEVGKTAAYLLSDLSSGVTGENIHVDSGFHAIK

saFabI R40Q/K41N/S44L = saFabI R40Q/K41N/S44L (Staphylococcus aureus, UniProt Q6GI75, K41N/R40Q/S44L); assay: 32P-NAD+ dissociation kinetics; type: binding; conditions: for k-1: footnote d: 32P-NAD-based dissociation curve fitted to Eq 5; for tR: residence time tR = 1/k-1, k-1 from 32P-NAD dissociation (d)
saFabI [2] = target: T1, saFabI; assay: Jump dilution assay; type: biochemical; conditions: for recovery of enzyme activity after dilution: 1:200 dilution after overnight preincubation with NADP+; for k-1: footnote c: jump dilution curve fitted to Eq 1; for tR: residence time tR = 1/k-1, k-1 from jump dilution (c)
Procedure, shortened: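 Enzyme expressed in E. coli BL21(DE3) and purified by Ni2+ affinity and size exclusion. 10 μM enzyme was preincubated overnight at room temperature with 15 μM inhibitor and 500 μM NADP+. NADPH oxidation was read at 340 nm, 20 °C, and fitted to the Morrison–Walsh integrated equation.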

Row | SMILES | tR (saFabI [1]) | k-1 (saFabI R40Q/K41N/S44L) | tR (saFabI R40Q/K41N/S44L) | other results
1 | O=[N+]([O-])c1ccc(Oc2ccccc2)c(O)c1 [PT104] | 6.6 ^b min | – | – | slow-binding inhibition of saFabI (saFabI [1]; in words): clear slow-binding inhibition; potency estimated from few doses (saFabI [1]): 1.49 ± 0.27 nM
2 | N#Cc1ccccc1Oc1ccc(Br)cc1O [PT443] | 210.9 ^b min | – | – | –
3 | CCc1ccc(Oc2ccccc2)c(O)c1 [PT01] | 63.8 ^b min | 0.72 ± 0.08 ^d hr^-1 | 83.3 ^d min | –
4 | CCCCCc1ccc(Oc2ccccc2)c(O)c1 [PT03] | 300.0 ^b min | 0.32 ± 0.17 ^d hr^-1 | 187.5 ^d min | –
5 | CCCCCCc1ccc(Oc2ccccc2C)c(O)c1 [PT70] | – | – | – | change of affinity by the 2′-substituent (saFabI [1]; B-ring ortho position SAR, in words, PT70 data not shown): increased affinity
6 | CCCCCCc1ccc(Oc2ccccc2)c(O)c1 [PT04, 5-hexyl-2-phenoxyphenol] | – | 0.13 ± 0.04 ^d hr^-1 | 461.5 ^d min | –
7 | Oc1ccccc1Oc1ccccc1 [PT51] | ≤ 1 min | – | – | slow-binding inhibition of saFabI (saFabI [1]; in words): slow-binding inhibition could not be observed
8 | CCCc1ccc(Oc2ccccc2)c(O)c1 [PT02] | 60.9 ^b min | 0.57 ± 0.09 ^d hr^-1 | 105.3 ^d min | –
9 | N#Cc1ccccc1Oc1ccc(Cl)cc1O [PT447] | 136.4 ^b min | 0.47 ± 0.08 ^d hr^-1 | 127.7 ^d min | recovery of enzyme activity after dilution (saFabI [2]): partially recovered
10 | Oc1cc(Cl)ccc1Oc1ccccc1 [PT52] | 35.3 ^b min | 2.13 ± 0.41 ^d hr^-1 | 28.2 ^d min | recovery of enzyme activity after dilution (saFabI [2]): full recovery of enzyme activity; k-1 (saFabI [2]): 2.33 ± 0.03 ^c hr^-1; tR (saFabI [2]): 25.8 ^c min
11 | Cc1ccc(Oc2ccccc2)c(O)c1 [PT53, 5-Methyl-2-phenoxyphenol] | 17.3 ^b min | – | – | potency estimated from few doses (saFabI [1]): 0.38 ± 0.03 nM; k-1 (saFabI [2]): 4.53 ± 0.08 ^c hr^-1; tR (saFabI [2]): 13.2 ^c min
